Values joined by “and” are separate entries in the source; they are usually repeats but may differ in a detail not shown here. Identical values can stand only once.
Columns and labels:
HEK-293T = experiment: Multiplex assay against HEK293T; assay type: toxicity, cell-based; details: human
How it was run: (§1)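 With compound added, live cells were imaged on a CQ1 microscope at 37°C and 5% CO2; staining with Hoechst33342, BioTracker Green Microtubule Cytoskeleton Dye, MitoTracker Red and Annexin V Alexa Fluor 680 had been done at seeding. The CellPathfinder machine-learning gating scheme split cells into Hoechst high-intensity objects or normal cells, normal cells into healthy, pyknosed or fragmented nuclei, and pyknosed cells into mitotic or apoptotic. The tubulin, mitochondrial-mass and membrane-permeability phenotypes are per cents of healthy-nucleus cells.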

U2OS = experiment: Multiplex assay against U2OS; assay type: toxicity, cell-based; details: human; how it was run: as §1
[1] = 24 h, 1 µM, compound concentration 1 uM
[2] = 24 h, 10 µM, compound concentration 10 uM
[3] = 48 h, 1 µM, compound concentration 1 uM
[4] = 48 h, 10 µM, compound concentration 10 uM
[5] = 12 h, 1 µM, compound concentration 1 uM
[6] = 12 h, 10 µM, compound concentration 10 uM

Cl.Cl.N#Cc1ccc(O[C@@H]2c3ccccc3C[C@H]2N2CCC[C@@H](N)C2)c(Cl)c1
Population Normal (%) (HEK-293T; [1]): 99.8% and 100%
Population Pyknosed Nuclei (%) (HEK-293T; [1]): 30.5% and 77.48%
Population Tubulin-Different-Phenotype (%) (HEK-293T; [1]): 42.9% and 56.25%
Population Apoptotic (%) (HEK-293T; [2]): 63.58% and 76.03%
Population Fragmented Nuclei (%) (HEK-293T; [2]): 3.91% and 5.04%
Population Hoechst High Intensity Objects (%) (HEK-293T; [2]): 1.16% and 0%
Population Membrane Permeable-Phenotype (%) (HEK-293T; [2]): 1.05% and 9.09%
Population Mitochondria Different-Phenotype (%) (HEK-293T; [2]): 72.63% and 63.64%
Population Mitotic Cells (%) (HEK-293T; [2]): 36.42% and 23.97%
Population Normal (%) (HEK-293T; [2]): 98.84% and 100%
Population Pyknosed Nuclei (%) (HEK-293T; [2]): 58.98% and 87.05%
Population Tubulin-Different-Phenotype (%) (HEK-293T; [2]): 93.68% and 90.91%
Total Cell Count (HEK-293T; [2]): 259 and 139
Population Fragmented Nuclei (%) (HEK-293T; [3]): 2.55% and 7.63%
Population Healthy Nuclei (%) (HEK-293T; [3]): 83.85% and 39.83%
Population Hoechst High Intensity Objects (%) (HEK-293T; [3]): 0.11% and 0%
Population Membrane Permeable-Phenotype (%) (HEK-293T; [3]): 7.35% and 0%
Population Mitochondria Different-Phenotype (%) (HEK-293T; [3]): 44.61% and 70.21%
Population Mitotic Cells (%) (HEK-293T; [3]): 90.62% and 66.13%
Population Normal (%) (HEK-293T; [3]): 99.89% and 100%
Population Apoptotic (%) (HEK-293T; [4]): 63.04% and 79.59%
Population Fragmented Nuclei (%) (HEK-293T; [4]): 2.57% and 5.97%
Population Healthy Nuclei (%) (HEK-293T; [4]): 58% and 20.9%
Population Hoechst High Intensity Objects (%) (HEK-293T; [4]): 1.69% and 0.74%
Population Membrane Permeable-Phenotype (%) (HEK-293T; [4]): 1.48% and 7.14%
Population Mitochondria Different-Phenotype (%) (HEK-293T; [4]): 95.07% and 92.86%
Population Mitotic Cells (%) (HEK-293T; [4]): 36.96% and 20.41%
Population Normal (%) (HEK-293T; [4]): 98.31% and 99.26%
Population Pyknosed Nuclei (%) (HEK-293T; [4]): 39.43% and 73.13%
Population Tubulin-Different-Phenotype (%) (HEK-293T; [4]): 30.05% and 89.29%
Total Cell Count (HEK-293T; [4]): 356 and 135
Population Apoptotic (%) (U2OS; [5]): 27.27% and 23.68%
Population Fragmented Nuclei (%) (U2OS; [5]): 3.65% and 1.32%
Population Healthy Nuclei (%) (U2OS; [5]): 79.64% and 73.51%
Population Hoechst High Intensity Objects (%) (U2OS; [5]): 0%
Population Membrane Permeable-Phenotype (%) (U2OS; [5]): 24.05% and 54.05%
Population Mitotic Cells (%) (U2OS; [5]): 72.73% and 76.32%
Population Normal (%) (U2OS; [5]): 100%
Population Pyknosed Nuclei (%) (U2OS; [5]): 16.72% and 25.17%
Population Tubulin-Different-Phenotype (%) (U2OS; [5]): 57.25% and 71.17%
Total Cell Count (U2OS; [5]): 329 and 151
Population Apoptotic (%) (U2OS; [6]): 46.21% and 25.32%
Population Fragmented Nuclei (%) (U2OS; [6]): 4.14% and 2.88%
Population Healthy Nuclei (%) (U2OS; [6]): 56.8% and 40.29%
Population Hoechst High Intensity Objects (%) (U2OS; [6]): 0%
Population Membrane Permeable-Phenotype (%) (U2OS; [6]): 11.98% and 32.14%
Population Mitochondria Different-Phenotype (%) (U2OS; [6]): 63.54% and 89.29%
Population Mitotic Cells (%) (U2OS; [6]): 53.79% and 74.68%
Population Normal (%) (U2OS; [6]): 100%
Population Pyknosed Nuclei (%) (U2OS; [6]): 39.05% and 56.83%
Population Tubulin-Different-Phenotype (%) (U2OS; [6]): 88.02% and 89.29%
Total Cell Count (U2OS; [6]): 338 and 139
Population Apoptotic (%) (U2OS; [1]): 47.5% and 39.47%
Population Fragmented Nuclei (%) (U2OS; [1]): 2.74% and 2.58%
Population Healthy Nuclei (%) (U2OS; [1]): 77.31% and 72.9%
Population Hoechst High Intensity Objects (%) (U2OS; [1]): 0%
Population Membrane Permeable-Phenotype (%) (U2OS; [1]): 19.35% and 35.4%
Population Mitotic Cells (%) (U2OS; [1]): 52.5% and 60.53%
Population Normal (%) (U2OS; [1]): 100%
Population Pyknosed Nuclei (%) (U2OS; [1]): 19.95% and 24.52%
Population Tubulin-Different-Phenotype (%) (U2OS; [1]): 32.58% and 69.03%
Total Cell Count (U2OS; [1]): 401 and 155
Population Apoptotic (%) (U2OS; [2]): 64.9% and 68.09%
Population Fragmented Nuclei (%) (U2OS; [2]): 3.82% and 4.96%
Population Healthy Nuclei (%) (U2OS; [2]): 51.76% and 28.37%
Population Hoechst High Intensity Objects (%) (U2OS; [2]): 0%
Population Membrane Permeable-Phenotype (%) (U2OS; [2]): 9.09% and 12.5%
Population Mitochondria Different-Phenotype (%) (U2OS; [2]): 73.3% and 92.5%
Population Mitotic Cells (%) (U2OS; [2]): 35.1% and 31.91%
Population Normal (%) (U2OS; [2]): 100%
Population Pyknosed Nuclei (%) (U2OS; [2]): 44.41% and 66.67%
Population Tubulin-Different-Phenotype (%) (U2OS; [2]): 88.64% and 90%
Total Cell Count (U2OS; [2]): 340 and 141
Population Apoptotic (%) (U2OS; [3]): 60.55% and 72.41%
Population Fragmented Nuclei (%) (U2OS; [3]): 2.44% and 3.43%
Population Healthy Nuclei (%) (U2OS; [3]): 79.8% and 63.43%
Population Hoechst High Intensity Objects (%) (U2OS; [3]): 0%
Population Mitotic Cells (%) (U2OS; [3]): 39.45% and 27.59%
Population Normal (%) (U2OS; [3]): 100%
Population Pyknosed Nuclei (%) (U2OS; [3]): 17.75% and 33.14%
Population Apoptotic (%) (U2OS; [4]): 73.29% and 91.21%
Population Fragmented Nuclei (%) (U2OS; [4]): 7.46% and 4.9%
Population Healthy Nuclei (%) (U2OS; [4]): 56.22% and 31.47%
Population Hoechst High Intensity Objects (%) (U2OS; [4]): 0% and 0.69%
Population Membrane Permeable-Phenotype (%) (U2OS; [4]): 5.75% and 15.56%
Population Mitochondria Different-Phenotype (%) (U2OS; [4]): 52.21% and 86.67%
Population Normal (%) (U2OS; [4]): 100% and 99.31%
Population Pyknosed Nuclei (%) (U2OS; [4]): 36.32% and 63.64%
Population Tubulin-Different-Phenotype (%) (U2OS; [4]): 66.37% and 84.44%
Total Cell Count (U2OS; [4]): 402 and 144

Reference: ChEMBL document CHEMBL5724801, “EUbOPEN Chemogenomics Library - Multiplex” (2024)
